Apaf1 inhib = human Apaf-1 inhibition; 330,000 compounds, 0.71% hits; O14727; reconstituted apoptosome caspase-3 activity, DEVD-Rh110 fluorescence; AID 489030; inhibition, % at 20 µM; active = inhibition of at least 40% at 20 µM;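 also: plate controls were DMSO wells for no effect and DEVD-CHO caspase inhibitor wells for full effect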
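Material: cell-free apoptosome with Apaf-1, procaspase-3 and caspase-9; Buffer or medium: Hepes pH 7.5 with detergent and BSA; Reagent: cytochrome c trigger plus (Z-DEVD)2-Rh110 caspase-3 substrate; Times: compound with Apaf-1, dATP, procaspase-3 30 min, then 50 min reaction, room temperature; Technique: Rh110 fluorescence intensity.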
UBC13 inh = inhibitors of human UBC13 polyubiquitin chain formation; inhibition, % at 20 µM; 330,000 compounds, 0.47% hits; P61088; TR-FRET; in the data active = inhibition above about 45%, passing the limit was not always enough
UCH37 DUB inh = inhibitors of human deubiquitinating enzyme UCH37 | Q9Y5K5 | purified proteasome/UCH37, Ub-AMC cleavage fluorescence | inhibition, % (concentration not given with the values) | 330,000 compounds, 0.33% hits;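 active = mean inhibition over replicate wells above about 20%, limit read from the data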;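 also: 0% = compound-free wells with enzyme and 100% = wells lacking proteasome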
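Schedule: 30 min plus 25 min, room temperature / Material: human UCH37 within purified proteasomes / Technique: AMC fluorescence intensity at 355/460 nm / Buffer or medium: pH 7.4 Tris-HCl (50 mM) with ovalbumin, ATP-MgCl2, DTT / Controls: wells without proteasome as full block, compound-free enzyme plus substrate as uninhibited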
MEKK3 PB1 HTS = modulators (inhibitors or enhancers) of MEK5 binding to human MEKK3 PB1 domain; Q99759; bead-based flow cytometry, Alexa488-MEK5 binding to MEKK3; actives lie on both sides; 0 = blocked by unlabeled MEK5, 100 = vehicle; binding response (% of control), % at 10 µM; 290,000 compounds, 1.4% hits;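 active = binding response more than 3 SD above or below the average of its plate-row segment, actives on both sides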;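 also: Alexa488 bead fluorescence after subtracting the streptavidin-only scavenger bead signal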
Target sequence (Q99759 whole entry, looked up, the tested form may be a part): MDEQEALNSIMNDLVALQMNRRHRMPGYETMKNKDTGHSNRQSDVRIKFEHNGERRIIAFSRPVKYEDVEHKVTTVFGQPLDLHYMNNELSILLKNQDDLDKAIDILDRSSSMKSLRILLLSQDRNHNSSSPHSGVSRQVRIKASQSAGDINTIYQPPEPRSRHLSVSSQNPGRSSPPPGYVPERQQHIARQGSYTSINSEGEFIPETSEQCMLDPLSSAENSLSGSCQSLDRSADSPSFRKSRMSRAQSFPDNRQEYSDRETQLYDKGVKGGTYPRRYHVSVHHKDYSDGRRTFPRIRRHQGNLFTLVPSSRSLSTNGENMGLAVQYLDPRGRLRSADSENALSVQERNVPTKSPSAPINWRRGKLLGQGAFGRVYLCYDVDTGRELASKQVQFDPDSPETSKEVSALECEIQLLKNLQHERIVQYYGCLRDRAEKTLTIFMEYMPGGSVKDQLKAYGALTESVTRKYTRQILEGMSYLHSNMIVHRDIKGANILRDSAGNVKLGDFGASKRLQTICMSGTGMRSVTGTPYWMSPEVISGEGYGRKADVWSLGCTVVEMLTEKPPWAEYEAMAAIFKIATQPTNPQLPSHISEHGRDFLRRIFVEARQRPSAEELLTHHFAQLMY
MEKK2 WT-MEK5 = raises or lowers MEK5 binding to wildtype human MEKK2 PB1 domain; 290,000 compounds, 1.1% hits; bead flow cytometry, Alexa488-MEK5 binding to MEKK2 WT; actives lie on both sides; AID 1531; Q9Y2U5; binding response (% of control), % at 10 µM; in the data active = binding response below about 67% or above about 130%
MEKK2 mut-MEK5 = signal of MEK5 binding to mutant human MEKK2 PB1 domain; bead flow cytometry, Alexa488-MEK5 binding to MEKK2 mutant; percent response, % at 10 µM; 290,000 compounds, 0.35% hits; in the data active = percent response above about 24%, passing the limit was not always enough
MEKK2wt confirm = raises or lowers MEK5 binding to wildtype human MEKK2, retest; shares compounds with MEKK3 PB1 HTS; 5,900 compounds, 2.4% hits; AID 1892; binding response (% of control), % at 10 µM; bead flow cytometry, Alexa488-MEK5 binding to MEKK2 WT; actives lie on both sides; in the data active = binding response below about 16% or above about 210%; inactive = in between
MEKK2mut-MEK5 = signal of MEK5 binding to mutant human MEKK2, retest. bead flow cytometry, Alexa488-MEK5 binding to MEKK2 mutant. percent response, % at 10 µM. 5,900 compounds, 2% hits. shares compounds with MEKK3 PB1 HTS; in the data active = percent response mostly above about 71%, no sharp cut-off; inactive = mostly below about 38%;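 also: higher means compound restores mutant binding toward wildtype level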
MEKK3 confirm = MEKK3-MEK5 PB1 inhibition, single concentration confirmation; AID 1894; bead flow cytometry, Alexa488-MEK5 binding to MEKK3; active compounds read low; 5,900 compounds, 1.8% hits; shares compounds with MEKK3 PB1 HTS; binding response (% of control), % at 10 µM;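 active = binding response below 72% of control, or above a set upper limit, though filed actives all read lower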;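 also: 100% = DMSO only wells and 0% = binding blocked by excess unlabeled MEK5; lower values mean stronger disruption of MEK5 binding to MEKK3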
* hit, by the source's call; i = inactive; · = no result given; [ ] = dose if it differs, or a comment. The list is not random: actives were taken first. Their share in the collection is about 3%.

SMILES	Apaf1 inhib	UBC13 inh	UCH37 DUB inh	MEKK3 PB1 HTS	MEKK2 WT-MEK5	MEKK2 mut-MEK5	MEKK2wt confirm	MEKK2mut-MEK5	MEKK3 confirm
CC(C)(C)C(=O)Nc1ccc(NC(=O)C(C)(C)C)cc1	-23.8	5.2	1.8	48.0*[inhibitor]	48.0	-31.0	87.0	-12.0	78.0
COc1cccc(NC(=O)CSc2nnc(Cn3cnc([N+](=O)[O-])n3)n2C)c1	-8.4	-7.9	-0.6	107.0	96.0	2.0	·	·	·
S=c1nc(-c2ccccc2Br)[nH][nH]1	-3.1	6.2	2.8	1.0*[inhibitor]	-2.0*[inhibitor]	-3.0	97.0	-3.0	94.0
CCOc1cc(C=NO)cc(Br)c1OCC	·	·	5.9	·	·	·	·	·	·
CC1=C(C#N)C(=O)NC(=O)/C1=C/c1ccc(-c2ccc(S(N)(=O)=O)cc2)o1	-5.9	-8.0	-12.8	7.0*[inhibitor]	3.0*[inhibitor]	-13.0	82.0	-12.0	88.0
CCCOc1ccc(N2C(=O)CC(NNC(=O)c3ccc(COc4ccccc4)o3)C2=O)cc1 (centres undefined)	6.1	2.1	4.0	142.0*	99.0	3.0	98.0	-4.0	97.0
C[C@H]1CN(Cc2ccccc2)C(=O)[C@@H]1CC(=O)NCc1ccccc1	-7.1	2.6	1.8	97.0	102.0	0.0	·	·	·
Cc1n[nH]c(=O)c2c(NC(=O)CSc3nc4ccccc4c(=O)n3C(C)C)oc(C)c12	14.0	-2.3	·	94.0	102.0	6.0	·	·	·
CC1=C[C@@H](C)[C@@H](c2ccc(C(F)(F)F)cc2)OC1=O	2.1	-3.6	2.3	98.0	97.0	3.0	·	·	·
CNC(=O)CSc1nnc(-c2ccco2)n1-c1cc(C)ccc1C	-12.9	5.6	4.7	103.0	106.0	32.0*	110.0	0.0	106.0
COc1ccc(C[C@@H]2CN3C(=NC[C@@H]3C)N2C[C@H](C)NC(=O)CCC2CCCCC2)cc1	14.5	1.6	1.1	99.0	108.0	5.0	·	·	·
Cc1ccc(NC(=O)C2C3CCC(O3)C2C(=O)O)cc1Cl (centres undefined)	-16.0	2.5	-3.3	2.0*[inhibitor]	3.0*[inhibitor]	-61.0	100.0	-5.0	99.0
COc1ccc2[nH]c3c(=O)n(Cc4ccc(C(=O)NCC5CCCO5)cc4)c(=S)[nH]c3c2c1 (centres undefined)	-18.5	-1.4	-18.0	128.0	119.0	178.0*	102.0	5.0	103.0
Cc1cc(C)c(C)c(C(=O)COC(=O)CNC(=O)CN2C(=O)c3ccccc3C2=O)c1C	-2.3	-10.7	-1.2	97.0	98.0	-2.0	·	·	·
O=C(CN1C(=O)NC2(CCCCC2)C1=O)N1CCN(S(=O)(=O)c2ccccc2)CC1	6.6	-4.2	1.8	100.0	96.0	0.0	·	·	·
O=C(N/N=C/c1cccnc1)c1cccs1	-17.6	-1.0	·	130.0*	121.0	28.0	94.0	1.0	104.0
O=C(Nc1ccc(S(=O)(=O)N2CCCC2)cc1)c1ccc(CN2CCOCC2)cc1	1.1	3.5	4.8	·	·	·	·	·	·
COc1ccccc1-c1cc(C(=O)NC2CCN(C)CC2)c2ccc(Cl)c(C)c2n1	37.6	42.1	-4.3	105.0	155.0*	28.0*	132.0	25.0	108.0
Cn1nnnc1SCC(=O)Nc1ccccc1Cc1ccccc1	2.6	-3.2	0.1	3.0*[inhibitor]	3.0*[inhibitor]	-24.0	100.0	-2.0	102.0
Cc1nc2ccc(-c3nc4ccc(N)cc4[nH]3)cc2[nH]1	1.8	31.3	i	25.0*[inhibitor]	·	·	104.0	12.0	98.0
O=C(c1cccc(F)c1)N1C2C=CC(C2)C1(C(F)(F)F)C(F)(F)F (centres undefined)	10.2	-6.4	-1.5	101.0	101.0	0.0	·	·	·
COc1ccc(S(=O)(=O)N2CC(C(=O)O)Oc3ccc(Cl)cc32)cc1 (centres undefined)	5.8	-5.0	2.2	90.0	131.0	36.0*	98.0	-3.0	102.0
O=C(NCc1ccc(Cl)cc1)c1ccc(CS(=O)Cc2cccc(Cl)c2)o1 (centres undefined)	-0.6	4.6	1.3	100.0	96.0	2.0	·	·	·
CCOc1ccc(S(=O)(=O)N(CC(=O)N/N=C/c2cccs2)c2ccc(C)cc2)cc1	4.2	-14.0	·	101.0	94.0	-6.0	·	·	·
CN(C)CCSc1nc(-c2ccccc2)nc2c1CCC2	0.5	9.2	1.0	138.0*	111.0	1.0	107.0	2.0	103.0
SMILES	Apaf1 inhib	UBC13 inh	UCH37 DUB inh	MEKK3 PB1 HTS	MEKK2 WT-MEK5	MEKK2 mut-MEK5	MEKK2wt confirm	MEKK2mut-MEK5	MEKK3 confirm
COC(=O)C1CCN(C(c2cccs2)c2sc3nc(C)nn3c2O)CC1 (centres undefined)	8.7	-1.6	8.9	105.0	106.0	7.0	·	·	·
CCNC(=O)CSc1nnc(-c2ccccc2Br)n1-c1cccc(C(F)(F)F)c1	-6.2	6.3	4.7	128.0*	109.0	1.0	100.0	0.0	99.0
Cc1cccc(NC(=O)c2ccc(NCCc3ccccc3)c([N+](=O)[O-])c2)c1	-4.4	-24.9	2.9	135.0*	107.0	0.0	96.0	-4.0	99.0
Cc1csc(N/N=C/c2ccc([N+](=O)[O-])cc2)n1	0.7	-11.9	·	107.0	104.0	11.0	·	·	·
CCOC(=O)c1sc2nc(C(C)C)c3c(c2c1N)CCC3	5.6	2.7	-285.5	138.0*	108.0	0.0	147.0	39.0	112.0
O=[N+]([O-])c1cccc(N/N=C/c2cc([N+](=O)[O-])ccc2O)c1	14.2	-34.0	·	139.0*	115.0	5.0	95.0	-2.0	96.0
CCc1ccc(OCC(=O)NNC(=O)c2ccc(NC(=O)C3CC3)cc2)cc1	-16.1	-0.8	3.5	101.0	103.0	4.0	·	·	·
CCOC(=O)c1ccccc1-n1c(C)cc(C2N=C(N)Nc3nc4ccccc4n32)c1C (centres undefined)	-5.7	0.5	0.8	113.0	146.0*	29.0	153.0	29.0	106.0
Cc1ccc(-c2nc(NCc3ccco3)c3ccccc3n2)cc1	13.9	11.5	2.6	91.0	109.0	0.0	·	·	·
CCOc1ccc(-c2nc3n(c(=O)c2C#N)CCCS3)cc1	9.2	5.7	-13.4	100.0	105.0	1.0	·	·	·
CN=C(Nc1cc(C)nn1CCC#N)c1ccccc1	1.8	-9.5	-2.5	100.0	104.0	4.0	·	·	·
COc1ccc(CN2C(=O)CCC2(C)C(=O)NC2CCCCC2)c(OC)c1 (centres undefined)	18.0	-8.3	·	100.0	97.0	3.0	·	·	·
